The values that follow come from PubChem BioAssay AID449754 (Broad Institute, 2010).

The AC50 is the concentration giving half of the maximal activity seen.

Results filed as inconclusive are left out. Activity calls are given as the source filed them.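 How the source made its calls: active means compounds whose fitted caspase activation AC50 is no more than tenfold above the top tested dose; inconclusive means flat fit with 30 to 70% activity, or a failed fit; inactive means the rest.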 Where only a bound is given, the exact number is not on record here.

The assay deals with MEF Bax/Bak KO A1-BIM, caspase-Glo luminescence, 3 h. Briefly: caspase signal in Bax-Bak null A1-BIM cells – cell-based, Bax-Bak knockout MEF, A1-2A-BIM, luminescence, counter-screen for A1 inhibitor project, dose response (AID 449754).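 Further: counterscreen where caspase activation signals off-target toxicity not A1 inhibition.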 The method in brief:
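Material: Bax/Bak-knockout mouse embryonic fibroblasts expressing A1-2A-BIM; Quantity: 2500 cells per well, seeded one day before compound; Buffer or medium: RPMI-1640 growth medium with 10% FBS; Doses: 100 nL pinned compound per well; Times: 3 h compound at 37 °C, 1 h detection at RT; Signal: CaspaseGlo luminescence; Evaluation: caspase activity from luminescent signal.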
On to `O=C(CCl)N=c1sccn1Cc1ccccc1Cl`, for which the AC50 was > 35 µM (inactive).

As to `CCOC(=O)C(C(=O)OCC)c1cc(Br)c2noc3c2c1C(=O)c1ccccc1-3`, the AC50 was > 35 µM (inactive).

For `O=C(CN(c1ccc(Br)cc1)S(=O)(=O)c1ccc(Cl)c([N+](=O)[O-])c1)NCCc1ccccc1`, the AC50 was > 35 µM (inactive).

For `COc1ccc(C(=O)/C=C/C(=O)N(CC(=O)NC2CCCCC2)Cc2cccs2)c(O)c1`, the AC50 is > 35 µM (inactive).

On to `NC(=S)c1cn(C2OC(CO)C(O)C2O)c2ncnc(N)c12` (configuration not stated), for which the AC50 is > 35 µM (inactive).

In the case of `CCOC(=O)N1C(=O)[C@@](c2ccc(Cl)cc2)(C(C)C)N1C(=O)OCC`, the AC50 was 35.1 µM.

For the compound `O=C(NCCc1ccccc1)C(c1cccs1)N(C(=O)CCl)c1ccc(Cl)cc1` (configuration not stated), the AC50 was 6.03 µM.

With `CCc1ccc(NC(=O)c2nc(S(=O)(=O)Cc3ccccc3)ncc2Cl)cc1`, the AC50 is > 35 µM (inactive).

Consider `Cc1cc(C)cc(Cn2ncc(Cl)c(Cl)c2=O)c1`, for which the AC50 was > 35 µM (inactive).

Turning to `CCc1nnc(NC(=O)CSc2nc(-c3ccccc3)cc(-c3ccc(F)cc3)c2C#N)s1`, the AC50 is 35.8 µM.

For the compound `Cc1cc(C(=O)CCl)c(C)n1CCc1ccc(Cl)cc1`, the AC50 is > 35 µM (inactive).

On to `COc1ccccc1C(=O)Nc1ccnn1C1CCN(Cc2cn(C)c3ccccc23)CC1`, for which the AC50 is > 35 µM (inactive).

Turning to `Cc1cccc(NC(=O)CSc2nc(C)c(CC(=O)c3ccc(Br)cc3)c(C)c2C#N)c1C`, the AC50 is > 35 µM (inactive).

With `C#CC(=O)N(c1cc(OC)ccc1OC)C(C(=O)NC1CCCC1)c1cccs1` (configuration not stated), the AC50 is > 35 µM (inactive).

On to `CCOCCCNC(=O)c1ccc2c(c1)N=C(CC)c1cc(Br)ccc1S2`, for which the AC50 is > 35 µM (inactive).

Take `N#C/C(=C\c1ccc(OCc2ccccc2)cc1)C(=O)Nc1nc2c(s1)CCN(Cc1ccccc1)C2`: the AC50 is > 35 µM (inactive).

As for `CCn1c(SCC(=O)c2ccccc2)nnc1-c1cc2cc(Br)ccc2o1`, the AC50 was > 35 µM (inactive).

`COc1cc2c(-c3ccccc3)c(C)oc2cc1/C=N/NC(N)=S`: the AC50 is > 35 µM (inactive).

Regarding `Cc1ccc(NC(=O)c2ccc(NCC3CCCO3)c([N+](=O)[O-])c2)cc1Cl` (configuration not stated), the AC50 was > 35 µM (inactive).

Take `CCOc1cc(C(=O)CSc2nnc(CNc3ccc(Cl)cc3)o2)ccc1NC(=O)CC`: the concentration at half-maximal activity (AC50) was 17.6 µM.

With `O=[N+]([O-])/C=C/c1cn(Cc2ccc(Cl)cc2)c2ccccc12`, the half-maximal activity concentration (AC50) was 20.7 µM.

On to `CC(C)(C)C1C/C(=C/c2ccccn2)C(=O)/C(=C/c2ccccn2)C1` (configuration not stated), for which the AC50 is 8.26 µM.

Turning to `COc1ccc(NC(=O)C(=O)N/N=C\c2ccc(CNC(=O)C(=O)Nc3ccc(C)c(C)c3)o2)c(OC)c1`, the AC50 was 32 µM.

Regarding `COc1ccc(-c2c(C#N)c(N)nc(Sc3ccc(Cl)cc3)c2C#N)cc1`, the AC50 is > 35 µM (inactive).

For `O=C(N=Nc1c(O)[nH]c2ccc([N+](=O)[O-])cc12)c1cc(-c2ccccc2Cl)nc2ccccc12`, the AC50 is > 35 µM (inactive).

Consider `O=C(NCc1ccccc1Br)c1cccc2c1C(=O)c1ccc(-c3ccc(OC(F)(F)F)cc3)cc1S2(=O)=O`, for which the AC50 was > 35 µM (inactive).

For `CN1C2CCC1/C(=C/c1ccccn1)C(=O)/C2=C\c1ccccn1`, the AC50 is > 35 µM (inactive).

In the case of `O=C(Oc1cccc(/C=N/Nc2nc(Nc3ccccc3)nc(N3CCOCC3)n2)c1)c1ccco1`, the AC50 was > 35 µM (inactive).

Consider `Cc1ccc(NC(=O)CSc2nc3nc(C)c(Br)cc3[nH]2)cc1F`, for which the AC50 is > 35 µM (inactive).

Take `CC(=O)[C@]1(O)Cc2c(O)c3c(c(O)c2[C@@H](O[C@H]2C[C@H](N)[C@H](O)[C@H](C)O2)C1)C(=O)c1ccccc1C3=O`: the AC50 is > 35 µM (inactive).

For the compound `COc1ccc(C2Nc3ccc4ccccc4c3-c3c2c(=O)oc2ccccc32)cc1` (configuration not stated), the AC50 was 18.7 µM.

Regarding `COc1ccc(-c2oc(=O)c3cc(OC)c(OC)cc3c2/C=C/c2cccc([N+](=O)[O-])c2)cc1`, the AC50 is > 35 µM (inactive).

In the case of `O=C(c1ccc(COc2ccc3ccccc3c2)o1)N1N=C(C(F)F)CC1(O)C(F)F` (configuration not stated), the AC50 is > 35 µM (inactive).

For the compound `CCS(=O)(=O)c1ncc(Cl)c(C(=O)Nc2ccccc2OC)n1`, the AC50 is > 35 µM (inactive).

As to `O=C(N/C=N/OCc1ccc(Cl)cc1Cl)NOCc1ncc(C(F)(F)F)cc1Cl`, the AC50 is > 35 µM (inactive).

Turning to `CCn1c(Cl)c(C=O)s/c1=N\S(=O)(=O)c1ccccc1`, the AC50 is > 35 µM (inactive).

`Cc1nc(SCc2nc3c([N+](=O)[O-])cccc3[nH]2)c2oc3ccccc3c2n1`: the AC50 was > 35 µM (inactive).

In the case of `C=C1CCc2c([nH]c3ccc(OCC(C)C)cc23)C1=O`, the AC50 is 16.6 µM.

In the case of `COc1cc(/C=C(/C#N)c2nc3ccccc3[nH]2)ccc1OCC(=O)Nc1ccccc1C`, the AC50 is 7.39 µM.

In the case of `CCN(C(=O)CCN1C(=O)c2ccccc2S1(=O)=O)c1ccccc1`, the AC50 was > 35 µM (inactive).

Regarding `COc1ccc(C2CC(c3c(O)cc(C)oc3=O)=NCCS2)c(OC)c1` (configuration not stated), the AC50 is > 35 µM (inactive).

With `CN(C)CCCN(C(=O)c1ccc(S(=O)(=O)N2CCc3ccccc3C2)cc1)c1nc2ccc(F)cc2s1`, the AC50 was > 35 µM (inactive).

Take `Cc1ccc(C)c(NC(=S)NC(NC(=O)Cc2cccc3ccccc23)C(Cl)(Cl)Cl)c1` (configuration not stated): the concentration at half-maximal activity (AC50) is 24.1 µM.

As for `CCc1nnc(NC(=O)c2nc(S(=O)(=O)Cc3ccccc3)ncc2Cl)s1`, the AC50 was > 35 µM (inactive).

Turning to `CC[C@H]1CN2CCc3cc(OC)c(OC)cc3[C@@H]2C[C@@H]1C[C@H]1NCCc2cc(OC)c(OC)cc21`, the AC50 is > 35 µM (inactive).

On to `O=C(Nc1ccc(Cl)cc1Cl)c1cccc(N2C(=O)C=CC2=O)c1`, for which the AC50 was > 35 µM (inactive).

For `COc1cc(C(=O)Nc2cc3c(cc2N2CCCCC2)n(C)c(=O)n3C)cc(OC)c1OC`, the AC50 is > 35 µM (inactive).

With `Cc1cccc(Nc2nc(N)c([N+](=O)[O-])c(N3CCCC(C)C3)n2)c1` (configuration not stated), the AC50 is > 35 µM (inactive).

Take `COc1ccc(S(=O)(=O)N2CC(O)CC2C(=O)OCC(=O)Nc2ccc(Cl)cn2)cc1` (configuration not stated): the AC50 was > 35 µM (inactive).

Take `O=C(COc1ccc(/C=N/NC(=O)c2cc3ccccc3o2)cc1Cl)Nc1ccccc1`: the AC50 was 9.03 µM.

As to `COc1ccc(-c2nc(NC(=O)c3n[nH]c(=O)c4ccccc34)sc2C)cc1`, the AC50 is > 35 µM (inactive).

Regarding `Cc1[nH]nc2nc(SCC(=O)NCCC3=CCCCC3)n(-c3ccc(Br)cc3)c(=N)c12`, the AC50 was 18.6 µM.

Turning to `Cc1ccc(C)c(S(=O)(=O)NCC(=O)Nc2sc3c(c2C(N)=O)CCC(C)C3)c1` (configuration not stated), the AC50 was > 35 µM (inactive).

For `COc1cc(NC(=O)c2ccccc2F)ccc1NC(=O)c1cc2ccccc2o1`, the AC50 is > 35 µM (inactive).

Take `CC(C)(C)c1ccc2c(c1)OC(C(=O)N/N=C\c1ccc[nH]1)CO2` (configuration not stated): the AC50 is > 35 µM (inactive).

For `COc1ccccc1CCNC(C)CCc1ccc(O)cc1` (configuration not stated), the AC50 is > 35 µM (inactive).

Regarding `COc1ccc(OC[C@@H](O)CNC(=O)c2cccc3c2C(=O)c2ccc(-c4ccc(F)cc4OCc4ccccc4)cc2S3(=O)=O)cc1`, the AC50 was > 35 µM (inactive).

As to `CC(C)c1cccc(-c2ccc3c(c2)S(=O)(=O)c2cccc(C(=O)NC4CCCC4)c2C3=O)c1`, the AC50 was > 35 µM (inactive).

Regarding `Cc1cc(NC(=O)/C(C#N)=C/c2ccc(-c3ccc(SC(F)F)cc3)o2)n(-c2ccccc2)n1`, the AC50 is > 35 µM (inactive).

Turning to `COc1cc2c(cc1NC(=O)COC(=O)/C=C/c1ccccc1)oc1ccccc12`, the AC50 was > 35 µM (inactive).

Consider `CC1(C)C[C@H](O)[C@]2(CO)[C@H](O)C[C@]3(C)C(=CCC4[C@@]5(C)CC[C@H](O)C(C)(C)C5CC[C@]43C)[C@@H]2C1` (some centres not stated), for which the AC50 was > 35 µM (inactive).

With `COc1cc(-c2cc(-c3ccccc3)nc(SCC(=O)Nc3nccs3)c2C#N)cc(OC)c1OC`, the AC50 was > 35 µM (inactive).

In the case of `Cc1c(C=O)c(C=O)c(C)n1Cc1ccccc1`, the AC50 was > 35 µM (inactive).

On to `O=C(/C=C/c1ccc(F)cc1)NC(=S)Nc1ccccc1C(=O)NC1CCCCC1`, for which the AC50 was > 35 µM (inactive).

For the compound `Cc1cc(=O)[nH]c(SCC(=O)Nc2ccc(Br)cc2)c1C#N`, the AC50 was > 35 µM (inactive).

Regarding `CC(C)CC(NC(=O)c1ccc(Cl)cc1)C(=O)OCC(=O)c1ccc2c(c1)NC(=O)CO2` (configuration not stated), the AC50 is 6.3 µM.

`CCOc1ccc(N2C(=O)/C(=C\c3ccc(O)c(OC)c3)S(=O)(=O)C2c2cccc([N+](=O)[O-])c2)cc1` (configuration not stated): the AC50 was > 35 µM (inactive).

As to `CC(C)c1cccc(-c2ccc3c(c2)S(=O)(=O)c2cccc(C(=O)NCc4ccccc4Cl)c2C3=O)c1`, the AC50 was > 35 µM (inactive).

As to `N#Cc1cccnc1N1CCN(C(=O)c2cccc3c2C(=O)c2ccc(-c4ccc(Cl)c(C(F)(F)F)c4)cc2S3(=O)=O)CC1`, the AC50 was > 35 µM (inactive).

Consider `CCSc1nnc(NC(=O)c2nc(S(=O)(=O)Cc3ccc(F)cc3)ncc2Cl)s1`, for which the AC50 is > 35 µM (inactive).

Turning to `CCOC(=O)CSC1=N/C(=C/c2ccc(-n3cncn3)cc2)C(=O)N1C(C)=O`, the AC50 is > 35 µM (inactive).

`COc1ccc2c(c1)CCc1c(C(=O)Nc3cc(C)n(Cc4ccc(Cl)cc4)n3)noc1-2`: the AC50 was 7.59 µM.

For the compound `Cc1ccc(-c2nc(NC(=O)c3nn(C)cc3[N+](=O)[O-])sc2C)cc1C`, the AC50 was 16.2 µM.

Turning to `CCc1ccc2nc(N(CCCN(C)C)C(=O)c3ccc(S(=O)(=O)N4CCc5ccccc5C4)cc3)sc2c1`, the AC50 is > 35 µM (inactive).

For the compound `COc1ccc(NC(=O)c2cccc3c2C(=O)c2ccc(-c4ccc(F)cc4OCc4ccccc4)cc2S3(=O)=O)cc1`, the AC50 was > 35 µM (inactive).

`COc1ccc(C[C@H]2NC[C@H](O)[C@H]2OC(C)=O)cc1`: the AC50 was > 35 µM (inactive).

For `Cc1cc(C)cc(NC(=O)/C(C#N)=C/c2cn(CC(=O)NCc3ccco3)c3ccccc23)c1`, the AC50 is 6.71 µM.
